Test results: ChEMBL document CHEMBL1156174, “Antiproliferative activity of synthetic naphthoquinones related to lapachol. First synthesis of 5-hydroxylapachol” (Bioorg Med Chem, 2010)

What was measured:
[1] = system: WiDr; assay: Growth inhibition of human WiDr cells after 48 hrs by sulforhodamine B assay; assay type: functional
Method in brief: (§1)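 Cells in RPMI 1640 with 5% heat-inactivated FCS and 2 mM L-glutamine at 37 °C, 5% CO2. Seeded per well: 7500 (HBL-100, SW1573), 15,000 (A2780, HeLa, T47D) or 20,000 (WiDr). Drug added day 1 in triplicate dilutions (DMSO 0.25% v/v) for 48 h. Cells fixed with cold TCA, 60 min, 4 °C, then SRB stained and read at 492 nm. NCI percentage-growth formulas used; GI50 taken at PG +50.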

[2] = system: A2780; assay: Growth inhibition of human A2780 cells after 48 hrs by sulforhodamine B assay; assay type: functional; details: A2780, 48 h; method in brief: as §1
[3] = system: HeLa; assay: Growth inhibition of human HeLa cells after 48 hrs by sulforhodamine B assay; assay type: functional; method in brief: as §1
[4] = system: HBL-100; assay: Growth inhibition of human HBL100 cells after 48 hrs by sulforhodamine B assay; assay type: functional; details: HBL-100, 48 h; method in brief: as §1
[5] = system: SW1573; assay: Growth inhibition of human SW1573 cells after 48 hrs by sulforhodamine B assay; assay type: functional; details: SW1573, 48 h; method in brief: as §1
[6] = system: T47D; assay: Growth inhibition of human T47D cells after 48 hrs by sulforhodamine B assay; assay type: functional; method in brief: as §1
[7] = system: Artemia salina; assay: Toxicity in Artemia salina; assay type: organism-based; details: in vivo

Compound | GI50 [2] [µM] | GI50 [3] [µM] | GI50 [5] [µM] | GI50 [6] [µM] | GI50 [1] [µM] | GI50 [4] [µM] | Activity [7] [ppm]
COC1=C(CC=C(C)C)C(=O)c2c(OC)cccc2C1=O | 21 | 18 | 5.8 | 45 | 28 | 17 | –
C=C(C)C1CC2=C(O1)C(=O)c1ccccc1C2=O (stereo not drawn) [DEHYDROISO-ALPHA-LAPACHONE] | 2.6 | 2.1 | 1.9 | 21 | 2.7 | 2.3 | –
O=C1C=CC(=O)c2c(O)cccc21 [JUGLONE] | 64 | 89 | 50 | 77 | 81 | 66 | –
CC(C)=CCOC1=C(CC=C(C)C)C(=O)c2c(O)cccc2C1=O | 1 | 1.9 | 4.3 | 21 | 11 | 1.6 | –
O=C1C=C(O)c2cccc(O)c2C1=O | 28 | 90 | 86 | > 100 | > 100 | > 100 | –
CC1(C)CCC2=C(O1)C(=O)c1ccccc1C2=O [ALPHA-LAPACHONE] | 4 | 15 | 3.1 | 25 | 26 | 14 | –
CC1(C)CCC2=C(O1)c1ccccc1C(=O)C2=O [LAPACHONE] | 1.1 | 0.81 | 0.76 | 2.3 | 2 | 0.69 | –
CC(C)=CCOC1=CC(=O)c2cccc(O)c2C1=O | 2 | 4.5 | 7.7 | 23 | 7.3 | 19 | –
CC(C)(O[N+](=O)[O-])C1CC2=C(O1)C(=O)c1ccccc1C2=O (centres undefined) | 2.1 | 1.8 | 2.5 | 20 | 4.8 | 2.1 | –
CC(C)=CCOC1=CC(=O)c2c(O)cccc2C1=O | 12 | 18 | 17 | 28 | 18 | 27 | –
CC(C)=CCC1=C(O)C(=O)c2ccccc2C1=O [LAPACHOL] | 1.9 | 2.3 | 34 | 76 | 36 | 7.8 | 5
CC(C)=CCOC1=C(CC=C(C)C)C(=O)c2cccc(O)c2C1=O | 5.9 | 20 | 5.1 | 28 | 22 | 20 | –

Now from value to compound, other results behind:

GI50 [2] [µM] | GI50 [3] [µM] | GI50 [5] [µM] | GI50 [6] [µM] | Compound | GI50 [1] [µM] | GI50 [4] [µM] | Activity [7] [ppm]
1.8 | 3.5 | 4.8 | 22 | COC1=C(CC=C(C)C)C(=O)c2c(O)cccc2C1=O | 20 | 20 | –
2.1 | 2.4 | 2.3 | 2.3 | CC(C)(I)C1CC2=C(O1)C(=O)c1cccc(O)c1C2=O (centres undefined) | 1.9 | 2 | –
3.9 | 2.6 | 18 | 30 | CC(C)=CCC1=C(O)C(=O)c2c(O)cccc2C1=O | 19 | 21 | –
2.2 | 2.2 | 2.8 | 23 | CC(C)(O[N+](=O)[O-])C1CC2=C(O1)C(=O)c1cccc(O)c1C2=O (centres undefined) | 18 | 2.8 | –
26 | 28 | 36 | 27 | C=CC(C)(C)C1=C(O)C(=O)c2cccc(O)c2C1=O | 31 | 31 | –
21 | 24 | 3.8 | 30 | C=CC(C)(C)C1=C(O)C(=O)c2c(O)cccc2C1=O | 23 | 16 | –
3.1 | 5.7 | 2 | 4 | NC1=CC(=O)c2cccc(O)c2C1=O | 3.5 | 2.9 | –
2.4 | 7.1 | 5.3 | 34 | CN(C)C1=CC(=O)c2cccc(O)c2C1=O | 17 | 5.7 | –
1.7 | 1.7 | 1.3 | 1.8 | CC1(C)C2=C(OC1CI)C(=O)c1cccc(O)c1C2=O (centres undefined) | 2 | 1.9 | –
0.82 | 0.8 | 0.83 | 2.2 | C=C(C)C1CC2=C(O1)C(=O)c1cccc(O)c1C2=O (centres undefined) | 2 | 0.94 | –
1.6 | 1.3 | 0.4 | 2.5 | CC1(C)C2=C(OC1CI)C(=O)c1c(O)cccc1C2=O (centres undefined) | 2 | 0.41 | –
2.4 | 2.3 | 4.8 | 19 | CC1(C)C=CC2=C(O1)C(=O)c1c(O)cccc1C2=O | 19 | 3.9 | –
3.2 | 12 | 2.7 | 21 | CC1(C)CCC2=C(O1)C(=O)c1cccc(O)c1C2=O | 18 | 2.6 | –
16 | 19 | 35 | 38 | CN(C)C1=CC(=O)c2c(O)cccc2C1=O | 32 | 30 | –
> 100 | > 100 | > 100 | > 100 | O=C1C=C(O)c2c(O)cccc2C1=O | > 100 | > 100 | –
0.57 | 0.42 | 0.7 | 8.1 | CC(C)=CCC1=C(O)C(=O)c2cccc(O)c2C1=O | 6.3 | 0.6 | –
